Data reported in paper PMC7114445 (Virus Research, 2015).

How the values were obtained:
Experiment in all cases: Plaque inhibition test in fcwf-4 cells
type I FIPV strain KU-2 = type: cell-based, feline infectious peritonitis virus; conditions: for Plaque reduction by serial dilutions of peptides: peptide 160, 80 and 40 μM, triplicate
Method in brief: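 Strain KU-2 plaque assay in fcwf-4 cells. Peptide from a 10 mM DMSO stock was diluted to 100 μM, or to 160, 80 and 40 μM, in medium with 2% FCS and 25 μg/mL DEAE-dextran, with 30 min RT pretreatment; 1% DMSO was the solvent control. Without washing, 10 μL of 8000 pfu/mL virus added, 30 min at 37 °C. Wash, carboxymethyl cellulose overlay, 2 days at 37 °C, crystal violet. % plaque inhibition against virus-alone wells.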

type I FIPV strain Black = type: cell-based, feline infectious peritonitis virus; conditions: peptide 100 μM
Method in brief: (§1)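 Peptide (10 mM DMSO stock) diluted to 100 μM in medium with 2% FCS and 25 μg/mL DEAE-dextran, then applied to fcwf-4 cells for 30 min at RT. Same-fold DMSO (1%) served as solvent control. Without washing, 10 μL of 8000 pfu/mL virus added for 30 min at 37 °C. Cells washed, overlaid with 2% FCS/1.5% carboxymethyl cellulose for 2 days at 37 °C, formalin-fixed and crystal violet-stained. % plaque inhibition calculated against virus-alone wells.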

FCV strain F4 = type: cell-based, feline calicivirus; conditions: peptide 100 μM, fcwf-4 cells 30 min RT, triplicate
Method in brief: as §1

type I FIPV strain UCD-1 = type: cell-based, feline infectious peritonitis virus; conditions: peptide 100 μM
Method in brief: as §1

FHV strain C7301 = type: cell-based, feline herpesvirus; conditions: peptide 100 μM, fcwf-4 cells 30 min RT, triplicate
Method in brief: as §1

[1] = tested on: type II FIPV strain 79-1146; type: cell-based, feline infectious peritonitis virus; conditions: peptide 100 μM
Method in brief: as §1

[2] = fcwf-4 cells 30 min RT, vs 1% DMSO, triplicate

## LFYKYTSLQGLYTYSNLVEL [I-S1-22]
Type I FIPV strain KU-2
  Plaque reduction by serial dilutions of peptides: dose-dependent

## VNFSISSVEEYGFWTIAYTN [I-S1-8]
Type I FIPV strain KU-2
  Plaque reduction by serial dilutions of peptides: dose-dependent

## YHWMNVTLHVVLNDTEKKYD [I-S1-16]
Type I FIPV strain Black; fcwf-4 cells
  Plaque inhibition, type I FIPV strain Black: ≥ 50%
Type I FIPV strain Black; [2]
  Inhibition of infection by type I FIPV strain Black: significantly inhibited
Type I FIPV strain KU-2; peptide 100 μM
  Plaque inhibition, type I FIPV strain KU-2: ≥ 50%
Type I FIPV strain KU-2
  Plaque reduction by serial dilutions of peptides: dose-dependent
FCV strain F4
  Inhibitory effect on infection by FCV strain F4: no inhibitory effects
Type I FIPV strain UCD-1; fcwf-4 cells
  Plaque inhibition, type I FIPV strain UCD-1: ≥ 50%
Type I FIPV strain UCD-1; [2]
  Inhibition of infection by type I FIPV strain UCD-1: significantly inhibited
FHV strain C7301
  Inhibitory effect on infection by FHV strain C7301: no inhibitory effects
[1]; fcwf-4 cells
  Plaque inhibition, type II FIPV strain 79-1146: less than 50%
[1]; [2]
  Inhibition of infection by type II FIPV strain 79-1146: significantly inhibited

## YTDVMVDVNGTAITRLFYCD [I-S1-10]
Type I FIPV strain KU-2
  Plaque reduction by serial dilutions of peptides: dose-dependent
